Test results taken from ChEMBL document CHEMBL4689842, “EUbOPEN Chemogenomics Library wave 1” (2021).

System: Fibroblast
Experiment: Multiplex assay against human fibroblast
Type: toxicity, cell-based
How it was run: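 Live cells carried four stains from seeding: Hoechst33342, BioTracker Green Microtubule Cytoskeleton Dye, MitoTracker Red and Annexin V Alexa Fluor 680. They were imaged on a CQ1 microscope at 37°C and 5% CO2 after compound addition. Using CellPathfinder machine-learning gating, cells were split into Hoechst high-intensity objects or normal cells, normal cells into healthy, pyknosed or fragmented nuclei, and pyknosed cells into mitotic or apoptotic; tubulin, mitochondrial-mass and membrane-permeability phenotypes are per cents of healthy-nucleus cells.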

[1] = 12 h, 1 µM, compound concentration 1 uM, replicate 1
[2] = 12 h, 1 µM, compound concentration 1 uM, replicate 2
[3] = 12 h, 10 µM, compound concentration 10 uM, replicate 1
[4] = 12 h, 10 µM, compound concentration 10 uM, replicate 2
[5] = 24 h, 1 µM, compound concentration 1 uM, replicate 1
[6] = 24 h, 1 µM, compound concentration 1 uM, replicate 2
[7] = 24 h, 10 µM, compound concentration 10 uM, replicate 1
[8] = 24 h, 10 µM, compound concentration 10 uM, replicate 2

SMILES: CN(C)C/C=C/C(=O)Nc1cc2c(Nc3ccc(F)c(Cl)c3)ncnc2cc1O[C@H]1CCOC1.O=C(O)/C=C\C(=O)O.O=C(O)/C=C\C(=O)O [AFATINIB DIMALEATE]
- Population Apoptotic (%) [1]: 66%
- Population Fragmented Nuclei (%) [1]: 30%
- Population Healthy Nuclei (%) [1]: 53%
- Population Hoechst High Intensity Objects (%) [1]: 13%
- Population Membrane Permeable-Phenotype (%) [1]: 13%
- Population Mitochondria Different-Phenotype (%) [1]: 3%
- Population Mitotic Cells (%) [1]: 33%
- Population Normal (%) [1]: 86%
- Population Pyknosed Nuclei (%) [1]: 16%
- Population Tubulin-Different-Phenotype (%) [1]: 10%
- Total Cell Count [1]: 234
- Population Apoptotic (%) [2]: 45%
- Population Fragmented Nuclei (%) [2]: 60%
- Population Healthy Nuclei (%) [2]: 21%
- Population Hoechst High Intensity Objects (%) [2]: 38%
- Population Membrane Permeable-Phenotype (%) [2]: 7%
- Population Mitochondria Different-Phenotype (%) [2]: 30%
- Population Mitotic Cells (%) [2]: 54%
- Population Normal (%) [2]: 61%
- Population Pyknosed Nuclei (%) [2]: 18%
- Population Tubulin-Different-Phenotype (%) [2]: 15%
- Total Cell Count [2]: 99
- Population Apoptotic (%) [3]: 58%
- Population Fragmented Nuclei (%) [3]: 27%
- Population Healthy Nuclei (%) [3]: 50%
- Population Hoechst High Intensity Objects (%) [3]: 24%
- Population Membrane Permeable-Phenotype (%) [3]: 18%
- Population Mitochondria Different-Phenotype (%) [3]: 12%
- Population Mitotic Cells (%) [3]: 41%
- Population Normal (%) [3]: 75%
- Population Pyknosed Nuclei (%) [3]: 22%
- Population Tubulin-Different-Phenotype (%) [3]: 68%
- Total Cell Count [3]: 247
- Population Apoptotic (%) [4]: 22%
- Population Fragmented Nuclei (%) [4]: 33%
- Population Healthy Nuclei (%) [4]: 52%
- Population Hoechst High Intensity Objects (%) [4]: 34%
- Population Membrane Permeable-Phenotype (%) [4]: 16%
- Population Mitochondria Different-Phenotype (%) [4]: 13%
- Population Mitotic Cells (%) [4]: 77%
- Population Normal (%) [4]: 65%
- Population Pyknosed Nuclei (%) [4]: 13%
- Population Tubulin-Different-Phenotype (%) [4]: 91%
- Total Cell Count [4]: 104
- Population Apoptotic (%) [5]: 72%
- Population Fragmented Nuclei (%) [5]: 35%
- Population Healthy Nuclei (%) [5]: 53%
- Population Hoechst High Intensity Objects (%) [5]: 18%
- Population Membrane Permeable-Phenotype (%) [5]: 5%
- Population Mitochondria Different-Phenotype (%) [5]: 7%
- Population Mitotic Cells (%) [5]: 27%
- Population Normal (%) [5]: 81%
- Population Pyknosed Nuclei (%) [5]: 10%
- Population Tubulin-Different-Phenotype (%) [5]: 13%
- Total Cell Count [5]: 247
- Population Apoptotic (%) [6]: 50%
- Population Fragmented Nuclei (%) [6]: 54%
- Population Healthy Nuclei (%) [6]: 28%
- Population Hoechst High Intensity Objects (%) [6]: 34%
- Population Membrane Permeable-Phenotype (%) [6]: 0%
- Population Mitochondria Different-Phenotype (%) [6]: 6%
- Population Mitotic Cells (%) [6]: 50%
- Population Normal (%) [6]: 65%
- Population Pyknosed Nuclei (%) [6]: 17%
- Population Tubulin-Different-Phenotype (%) [6]: 12%
- Total Cell Count [6]: 87
- Population Apoptotic (%) [7]: 57%
- Population Fragmented Nuclei (%) [7]: 29%
- Population Healthy Nuclei (%) [7]: 54%
- Population Hoechst High Intensity Objects (%) [7]: 38%
- Population Membrane Permeable-Phenotype (%) [7]: 19%
- Population Mitochondria Different-Phenotype (%) [7]: 21%
- Population Mitotic Cells (%) [7]: 42%
- Population Normal (%) [7]: 61%
- Population Pyknosed Nuclei (%) [7]: 15%
- Population Tubulin-Different-Phenotype (%) [7]: 61%
- Population Apoptotic (%) [8]: 66%
- Population Fragmented Nuclei (%) [8]: 49%
- Population Healthy Nuclei (%) [8]: 36%
- Population Hoechst High Intensity Objects (%) [8]: 35%
- Population Membrane Permeable-Phenotype (%) [8]: 34%
- Population Mitochondria Different-Phenotype (%) [8]: 26%
- Population Mitotic Cells (%) [8]: 33%
- Population Normal (%) [8]: 64%
- Population Pyknosed Nuclei (%) [8]: 14%
- Population Tubulin-Different-Phenotype (%) [8]: 82%
- Total Cell Count [8]: 98

SMILES: CC(C)(C)c1cnc(CSc2cnc(NC(=O)C3CCNCC3)s2)o1 [BMS-387032]
- Population Apoptotic (%) [1]: 75%
- Population Fragmented Nuclei (%) [1]: 25%
- Population Healthy Nuclei (%) [1]: 56%
- Population Hoechst High Intensity Objects (%) [1]: 12%
- Population Membrane Permeable-Phenotype (%) [1]: 10%
- Population Mitochondria Different-Phenotype (%) [1]: 10%
- Population Mitotic Cells (%) [1]: 24%
- Population Normal (%) [1]: 87%
- Population Pyknosed Nuclei (%) [1]: 18%
- Population Tubulin-Different-Phenotype (%) [1]: 11%
- Total Cell Count [1]: 199
- Population Apoptotic (%) [2]: 50%
- Population Fragmented Nuclei (%) [2]: 58%
- Population Healthy Nuclei (%) [2]: 33%
- Population Hoechst High Intensity Objects (%) [2]: 37%
- Population Membrane Permeable-Phenotype (%) [2]: 5%
- Population Mitochondria Different-Phenotype (%) [2]: 5%
- Population Mitotic Cells (%) [2]: 50%
- Population Normal (%) [2]: 62%
- Population Pyknosed Nuclei (%) [2]: 7%
- Population Tubulin-Different-Phenotype (%) [2]: 0%
- Total Cell Count [2]: 82
- Population Apoptotic (%) [3]: 75%
- Population Fragmented Nuclei (%) [3]: 28%
- Population Healthy Nuclei (%) [3]: 54%
- Population Hoechst High Intensity Objects (%) [3]: 8%
- Population Membrane Permeable-Phenotype (%) [3]: 1%
- Population Mitochondria Different-Phenotype (%) [3]: 21%
- Population Mitotic Cells (%) [3]: 24%
- Population Normal (%) [3]: 91%
- Population Pyknosed Nuclei (%) [3]: 17%
- Population Tubulin-Different-Phenotype (%) [3]: 32%
- Total Cell Count [3]: 207
- Population Apoptotic (%) [4]: 54%
- Population Fragmented Nuclei (%) [4]: 58%
- Population Healthy Nuclei (%) [4]: 19%
- Population Hoechst High Intensity Objects (%) [4]: 26%
- Population Membrane Permeable-Phenotype (%) [4]: 0%
- Population Mitochondria Different-Phenotype (%) [4]: 50%
- Population Mitotic Cells (%) [4]: 45%
- Population Normal (%) [4]: 73%
- Population Pyknosed Nuclei (%) [4]: 21%
- Population Tubulin-Different-Phenotype (%) [4]: 40%
- Total Cell Count [4]: 69
- Population Apoptotic (%) [5]: 54%
- Population Fragmented Nuclei (%) [5]: 30%
- Population Healthy Nuclei (%) [5]: 47%
- Population Hoechst High Intensity Objects (%) [5]: 12%
- Population Membrane Permeable-Phenotype (%) [5]: 6%
- Population Mitochondria Different-Phenotype (%) [5]: 4%
- Population Mitotic Cells (%) [5]: 45%
- Population Normal (%) [5]: 87%
- Population Pyknosed Nuclei (%) [5]: 21%
- Population Tubulin-Different-Phenotype (%) [5]: 10%
- Total Cell Count [5]: 197
- Population Apoptotic (%) [6]: 62%
- Population Fragmented Nuclei (%) [6]: 51%
- Population Healthy Nuclei (%) [6]: 32%
- Population Hoechst High Intensity Objects (%) [6]: 35%
- Population Membrane Permeable-Phenotype (%) [6]: 5%
- Population Mitochondria Different-Phenotype (%) [6]: 5%
- Population Mitotic Cells (%) [6]: 37%
- Population Normal (%) [6]: 65%
- Population Pyknosed Nuclei (%) [6]: 15%
- Population Tubulin-Different-Phenotype (%) [6]: 5%
- Total Cell Count [6]: 80
- Population Apoptotic (%) [7]: 65%
- Population Fragmented Nuclei (%) [7]: 34%
- Population Healthy Nuclei (%) [7]: 48%
- Population Hoechst High Intensity Objects (%) [7]: 8%
- Population Membrane Permeable-Phenotype (%) [7]: 4%
- Population Mitochondria Different-Phenotype (%) [7]: 29%
- Population Mitotic Cells (%) [7]: 34%
- Population Normal (%) [7]: 91%
- Population Pyknosed Nuclei (%) [7]: 17%
- Population Tubulin-Different-Phenotype (%) [7]: 54%
- Total Cell Count [7]: 196
- Population Apoptotic (%) [8]: 62%
- Population Fragmented Nuclei (%) [8]: 44%
- Population Healthy Nuclei (%) [8]: 18%
- Population Hoechst High Intensity Objects (%) [8]: 31%
- Population Membrane Permeable-Phenotype (%) [8]: 0%
- Population Mitochondria Different-Phenotype (%) [8]: 62%
- Population Mitotic Cells (%) [8]: 37%
- Population Normal (%) [8]: 68%
- Population Pyknosed Nuclei (%) [8]: 37%
- Population Tubulin-Different-Phenotype (%) [8]: 50%
- Total Cell Count [8]: 63
